The text below walks through data of ChEMBL document CHEMBL4261486, “2-Arylaminobenzothiazole-arylpropenone conjugates as tubulin polymerization inhibitors” (Medchemcomm, 2017).

pIC50: −log10 of the molar value. Active and inactive are the calls of the source. The calls are words filed in the database; no cut-off is given here.

The subject of one test is A549. Nature of the test: Antiproliferative activity against human A549 cells after 48 hrs by sulforhodamine B assay. It counts as functional, cell-based. The settings on record: A549, 48 h. The essentials:
(§1)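 Cells grown in DMEM with 10% FBS at 37 °C under 5% CO2. Plated cells were allowed 24 h before drug, then exposed continuously for 48 h at 0.01, 0.1, 1, 10 and 100 μM. Monolayers were fixed with cold 10% TCA for 1 h at 4 °C and stained with 0.057% SRB in 1% acetic acid for 30 min. Bound dye was read at 510 nm. IC50 is the 50% growth-inhibitory concentration, using time-zero and control readings.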
(The SRB assay estimates cell density from bound dye.)

Test [1] has as its system HeLa. Kind of test: Antiproliferative activity against human HeLa cells after 48 hrs by sulforhodamine B assay. The test is classed as functional, cell-based. The essentials:
as §1

The test system of a further test is MDA-MB-231. Kind of test: Antiproliferative activity against human MDA-MB-231 cells after 48 hrs by sulforhodamine B assay. The test is classed as functional, cell-based. As to conditions: MDA-MB-231, 48 h. The essentials: as §1
Another test relates to MIA PaCa-2. Kind of test: Antiproliferative activity against human MIAPaCa2 cells after 48 hrs by sulforhodamine B assay. The test is classed as functional, cell-based. As to conditions: MIA PaCa-2, 48 h. In short, it runs like this: as §1
Test [2] relates to HeLa. Kind of test: Cell cycle arrest in human HeLa cells assessed as accumulation at G2/M phase at 3 uM after 24 hrs by propidium iodide staining based flow cytometry (reference value: 33.4%). It counts as functional. (In general: A flow cytometer gives signals particle by particle.)
Test [3] deals with HeLa. Nature of the test: Upregulation of cyclin-B1 expression in human HeLa cells at 3 uM after 24 hrs by Western blot analysis. The test is classed as functional, cell-based. In short, it runs like this: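 HeLa cells were treated with 3 μM for 24 h, with a DMSO vehicle control. Cyclin B1 protein was detected by immunoblot with tubulin as loading control.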
Test [4] relates to HeLa. Nature of the test: Induction of cyclin-B1 mRNA expression in human HeLa cells by qRT-PCR analysis. The test is classed as functional, cell-based.
The nature of test [5]: Inhibition of bovine brain tubulin polymerization pretreated followed by GTP addition measured at 1 min interval for 1 hr by fluorescence reporter based assay. Also noted: species or system Bos taurus. The essentials:
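Bovine brain tubulin (2 mg/mL) was pre-incubated with compound at 1, 2, 3, 4 and 5 μM. The buffer was PEM (80 mM PIPES, 0.5 mM EGTA, 2 mM MgCl2, pH 6.9) with 10 μM fluorescent reporter and 1 mM GTP at 37 °C. Fluorescence (ex 360 / em 420 nm) was read every min for 1 h. IC50 was derived from these concentrations.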

The target in test [6] is T1, Tubulin (Homo sapiens) (UniProt P68371+Q9H4B7+P0DPH7+P68366+Q13509+Q71U36+P04350+Q3ZCM7+P07437+P68363+Q9BQE3+Q6PEY2+Q13885+Q9BVA1+Q9BUF5). Nature of the test: Inhibition of tubulin polymerization in human HeLa cells assessed as disruption of microtubule organization at 3 uM after 24 hrs by DAPI staining based confocal microscopic analysis. It counts as cell-based. In short, it runs like this:
(§2)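 HeLa cells on coverslips were exposed to 3 μM for 24 h and fixed in 3.5% formaldehyde in PBS. They were permeabilized with Triton X-100/Tween-20 and blocked in 2% BSA. Primary antitubulin antibody (1:200) was applied for 4 h, then FITC anti-mouse secondary (1:500) for 1 h. Nuclei were counterstained with DAPI and imaged by confocal microscopy at 60×, with a DMSO control.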

Test [7] concerns the target T1, Tubulin (Homo sapiens). Kind of test: Inhibition of tubulin polymerization in human HeLa cells assessed as increase of tubulin in soluble fraction at 3 uM after 24 hrs by Western blot analysis. It counts as cell-based. The essentials:
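HeLa cells, 1 × 10^5 per well, were treated for 24 h (3 μM for test conjugates). The soluble fraction was extracted with warm PIPES/Triton lysis buffer for 3 min at 30 °C, and the remaining polymerized fraction was taken in Laemmli buffer. Equal volumes were run by SDS-10% PAGE and immunoblotted for α-tubulin (1:2000) with HRP secondary and ECL detection.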
(In general: In western blotting, separated proteins are transferred to a membrane and probed.)

Test [8] deals with HeLa. Kind of test: Induction of apoptosis in human HeLa cells assessed as appearance of condensed nuclei at 1 uM after 24 hrs by Hoechst […] staining based fluorescence microscopic analysis. It counts as functional, cell-based. In short, it runs like this: (§3)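 HeLa cells, 5 × 10^4 per well, were allowed 24 h to adhere. They were then exposed to 1 μM for 24 h at 37 °C and fixed in 4% paraformaldehyde for 10 min at 4 °C. Staining was with Hoechst […] at 5 μg/mL for 30 min at room temperature. Nuclear morphology was scored by fluorescence microscopy (ex 350, em 460 nm).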

The test system of test [9] is HeLa. Kind of test: Induction of mitochondrial membrane potential loss in human HeLa cells assessed as collapse of the mitochondrial membrane potential at 1 uM after 24 hrs by Rh-123 staining based spectrofluorimetric method relative to control. The test is classed as functional. In short, it runs like this:
(§4)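 HeLa cells, seeded at 5 × 10^5 cells per mL overnight, were exposed to 1 μM for 24 h. Cells were trypsinized and incubated in PBS with Rhodamine-123 (10 μg/mL) for 30 min at room temperature, then washed. Fluorescence was read on a spectrofluorometer relative to control. Data are mean ± SD of three independent experiments.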

The subject of test [10] is HeLa. Nature of the test: Induction of reactive oxygen species generation in human HeLa cells at 1 uM after 24 hrs by carboxy-DCFH-DA staining based fluorescence microscopic analysis. The test is classed as functional, cell-based. The essentials: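 Cells were treated with 1 μM for 24 h, then loaded with carboxy-DCFH-DA (10 μM) for 30 min at room temperature in the dark. They were resuspended in PBS at 5 × 10^4 cells per mL. DCF fluorescence was read by spectrofluorometer (ex 488 / em 525 nm per methods; 485/535 nm per legend), and images were taken by fluorescence microscopy.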

The target of test [11] is T1, Tubulin (Homo sapiens). Kind of test: Inhibition of tubulin polymerization in human HeLa cells assessed as appearance of irregular microtubule at 3 uM after 24 hrs by DAPI staining based confocal microscopic analysis. It counts as cell-based. In short, it runs like this: as §2
Test [12] deals with T1, Tubulin (Homo sapiens). Kind of test: Inhibition of tubulin polymerization in human HeLa cells assessed as appearance of rounded microtubule at 3 uM after 24 hrs by DAPI staining based confocal microscopic analysis. The test is classed as cell-based. The essentials: as §2
Test [13] deals with HeLa. Kind of test: Induction of apoptosis in human HeLa cells assessed as appearance of condensed nuclei after 24 hrs by Hoechst […] staining based fluorescence microscopic analysis. It counts as functional, cell-based. In short, it runs like this: as §3
The subject of test [14] is HeLa. Nature of the test: Induction of mitochondrial membrane potential loss in human HeLa cells at 1 uM after 24 hrs by Rh-123 staining based spectrofluorimetric method relative to control. It counts as functional. In short, it runs like this:
as §4

The pIC50 is −log10 of the IC50, conventionally taken in molar units. In the case of `COc1ccc2nc(-c3ccc(N/C=C\C(=O)c4ccc(OC)c(F)c4)cc3)sc2c1`, the pIC50 in the test on A549 is 6.05; with HeLa [1], 6.30; in the test with MDA-MB-231, 5.96; with MIA PaCa-2, 5.89; in test [5], 5.66. Further, the Activity in the test on HeLa [2] is given as 88.7%; with HeLa [9], 40%. For the same molecule, the result in the test with HeLa [3], in the test with HeLa [4], with HeLa [8] and in the test on HeLa [10] was Active. The inhibition result on Tubulin (Homo sapiens) [6], at Tubulin (Homo sapiens) [7], on Tubulin (Homo sapiens) [11] and on Tubulin (Homo sapiens) [12] was “Active” throughout.

As for `COC(=O)Nc1nc2cc(C(=O)c3cccs3)ccc2[nH]1` [NOCODAZOLE], the pIC50 in the test with A549 is 6.09; in the test with HeLa [1], 6.08; in the test with MDA-MB-231, 6.15; in the test with MIA PaCa-2, 6.04; in [5], 5.74. Besides, in the test on HeLa [2], the Activity was 87.5%. For the same molecule, the outcome in the test on HeLa [13] and in the test on HeLa [10] was Active.

Turning to `COc1ccc2nc(-c3ccc(N/C=C\C(=O)c4ccc(OC)c(F)c4)c(C)c3)sc2c1`, the pIC50 is 5.85 in the test on A549; 6.22 with HeLa [1]; 5.70 in the test on MDA-MB-231; 5.64 with MIA PaCa-2; 5.54 in [5]. Moreover, the results for the Activity in the test with HeLa [2] and in the test with HeLa [14] were 86.1% and 30%, respectively. The result in the test on HeLa [3], in the test on HeLa [4], in the test on HeLa [8] and in the test with HeLa [10] was Active. Also, the inhibition entry on Tubulin (Homo sapiens) [6], on Tubulin (Homo sapiens) [7], on Tubulin (Homo sapiens) [11] and on Tubulin (Homo sapiens) [12] was “Active” in each case.
